Experimental data from ChEMBL document CHEMBL2057112, “Enamino-oxindole HIV protease inhibitors” (Bioorg Med Chem Lett, 2012).
pIC50, pKi: −log10 of the molar value.

Assays:
[1] = tested on: Human immunodeficiency virus 1; test: Antiviral activity against Human immunodeficiency virus 1 HXB2 expressing protease M8 mutant infected in human MT4 cells after 5 days by MTT assay; assay type: functional, organism-based; conditions: Human immunodeficiency virus 1, HXB2, MT4, 120 h
[2] = tested on: Human immunodeficiency virus 1; test: Antiviral activity against Human immunodeficiency virus 1 HXB2 expressing wild type protease infected in human MT4 cells after 5 days by MTT assay; assay type: functional, organism-based; conditions: Human immunodeficiency virus 1, HXB2, MT4, 120 h
[3] = tested on: Human immunodeficiency virus 1; test: Antiviral activity against Human immunodeficiency virus 1 HXB2 expressing protease M10 mutant infected in human MT4 cells after 5 days by MTT assay; assay type: functional, organism-based; conditions: Human immunodeficiency virus 1, HXB2, MT4, 120 h
[4] = tested on: Human immunodeficiency virus 1; test: Antiviral activity against Human immunodeficiency virus 1 HXB2 expressing protease M9 mutant infected in human MT4 cells after 5 days by MTT assay; assay type: functional, organism-based; conditions: Human immunodeficiency virus 1, HXB2, MT4, 120 h
[5] = Inhibition of Human immunodeficiency virus protease M8 mutant expressed in Escherichia coli using ArgGlu(EDANS)SerGlnAsnTyrProIleValGlnLys(DABCYL)Arg as substrate preincubated with compound for 0.5 to 1 min measured by fluorometric analysis at pH 6.5
[6] = Inhibition of wild type Human immunodeficiency virus protease expressed in Escherichia coli using ArgGlu(EDANS)SerGlnAsnTyrProIleValGlnLys(DABCYL)Arg as substrate preincubated with compound for 0.5 to 1 min measured by fluorometric analysis at pH 6.5
[7] = Inhibition of Human immunodeficiency virus protease M10 mutant expressed in Escherichia coli using ArgGlu(EDANS)SerGlnAsnTyrProIleValGlnLys(DABCYL)Arg as substrate preincubated with compound for 0.5 to 1 min measured by fluorometric analysis at pH 6.5
[8] = Inhibition of Human immunodeficiency virus protease M9 mutant expressed in Escherichia coli using ArgGlu(EDANS)SerGlnAsnTyrProIleValGlnLys(DABCYL)Arg as substrate preincubated with compound for 0.5 to 1 min measured by fluorometric analysis at pH 6.5
[9] = tested on: Human immunodeficiency virus 1; test: Antiviral activity against Human immunodeficiency virus 1 HXB2 expressing protease M3 mutant infected in human MT4 cells after 5 days by MTT assay; assay type: functional, organism-based; conditions: Human immunodeficiency virus 1, HXB2, MT4, 120 h
Method in brief: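 MT-4 cells (AIDS Research and Reference Reagent Program) exposed to 50% tissue culture infective doses (TCID₅₀) of virus with various concentrations of test compound for 5 days. MTT solution then added and absorbance measured. Mutant strains carry 10–17 resistance mutations with phenotypic resistance to marketed PIs; all include I84V except M7. IC₅₀ reported.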

Structure (SMILES) | pIC50 [1] | pIC50 [2] | pIC50 [3] | pIC50 [4] | pKi [5] | pKi [6] | pKi [7] | pKi [8] | pIC50 [9]
CC(C)CN(C[C@@H](O)[C@H](Cc1ccccc1)NC(=O)O[C@H]1CO[C@H]2OCC[C@H]21)S(=O)(=O)c1ccc2c(c1)CC(=O)N2 | 6.82 | 7.09 | 6.03 | 6.96 | 9.28 | > 10.00 | 7.85 | 9.02 | 
CC(C)CN(C[C@@H](O)[C@H](Cc1ccccc1)NC(=O)O[C@H]1CO[C@H]2OCC[C@H]21)S(=O)(=O)c1ccc2c(c1)C(=CNc1ccccc1)C(=O)N2 | 6.96 | 7.89 | < 6.40 | 7.00 | 9.34 | > 10.00 | 7.89 | 8.92 | 
CC(C)CN(C[C@@H](O)[C@H](Cc1ccccc1)NC(=O)O[C@H]1CO[C@H]2OCC[C@H]21)S(=O)(=O)c1ccc2c(c1)C(=CNC(C)(C)C)C(=O)N2 (mixture of isomers) | 7.46 | 8.05 | 6.70 | 7.60 | 9.46 | > 10.00 | 7.85 | 9.14 | 
CC(C)CN(C[C@@H](O)[C@H](Cc1ccccc1)NC(=O)O[C@H]1CO[C@H]2OCC[C@H]21)S(=O)(=O)c1ccc2c(c1)C(=CN(C)C)C(=O)N2 (mixture of isomers) | 7.05 | 7.03 | 7.15 | 7.19 |  | > 10.00 | > 9.00 | > 9.52 | 
CC(C)CN(C[C@@H](O)[C@H](Cc1ccccc1)NC(=O)O[C@H]1CO[C@H]2OCC[C@H]21)S(=O)(=O)c1ccc2c(c1)C(=CN)C(=O)N2 (mixture of isomers) | 6.70 | 6.52 | 6.74 | 6.70 |  | > 10.00 | 8.52 | > 9.52 | 
CNC=C1C(=O)Nc2ccc(S(=O)(=O)N(CC(C)C)C[C@@H](O)[C@H](Cc3ccccc3)NC(=O)O[C@H]3CO[C@H]4OCC[C@H]43)cc21 (mixture of isomers) |  | 7.22 | 7.03 | 7.30 | 9.96 | > 10.00 | > 9.00 | > 9.52 | 7.29
CCNC=C1C(=O)Nc2ccc(S(=O)(=O)N(CC(C)C)C[C@@H](O)[C@H](Cc3ccccc3)NC(=O)O[C@H]3CO[C@H]4OCC[C@H]43)cc21 (mixture of isomers) | 7.46 | 7.55 | 7.10 | 7.57 |  | > 10.00 | > 9.00 | > 9.52 | 
CCCNC=C1C(=O)Nc2ccc(S(=O)(=O)N(CC(C)C)C[C@@H](O)[C@H](Cc3ccccc3)NC(=O)O[C@H]3CO[C@H]4OCC[C@H]43)cc21 (mixture of isomers) |  | 7.52 | 6.92 | 7.40 | > 10.00 | 9.92 | > 9.00 | > 9.52 | 7.40
CC(C)CN(C[C@@H](O)[C@H](Cc1ccccc1)NC(=O)O[C@H]1CO[C@H]2OCC[C@H]21)S(=O)(=O)c1ccc2c(c1)C(=CNC(C)C)C(=O)N2 (mixture of isomers) | 7.52 | 7.82 | 7.22 | 7.72 | 9.96 | > 10.00 | > 9.00 | > 9.52 | 
CC(C)CN(C[C@@H](O)[C@H](Cc1ccccc1)NC(=O)O[C@H]1CO[C@H]2OCC[C@H]21)S(=O)(=O)c1ccc2c(c1)C(=CNC1CC1)C(=O)N2 (mixture of isomers) | 7.49 | 7.62 | 6.52 | 7.60 | 9.92 | > 10.00 | 8.68 | > 9.52 | 
